Assay results taken from ChEMBL document CHEMBL4616714, “Discovery of CPI-1612: A Potent, Selective, and Orally Bioavailable EP300/CBP Histone Acetyltransferase Inhibitor” (ACS Med Chem Lett, 2020).
Activity calls are given as the source filed them. No cut-off for these calls is given here.

Experiments:
[1] = Volume of distribution at steady state in Sprague-Dawley rat at 1 mg/kg, iv or 5 mg/kg, po measured upto 8 hrs by LC-MS/MS analysis; assay type: ADME, organism-based; conditions: in vivo, read-out: Vdss
In short: (§1)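 Rat PK run as a single-compound experiment, dosed 1.0 mg/kg IV and 5.0 mg/kg PO. Clearance, Vss, half-life, F% and AUC/dose were derived from these arms.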

[2] = molecular target: T1, Cytochrome P450 2B6 (Homo sapiens, UniProt P20813); experiment: Inhibition of CYP2B6 (unknown origin); assay type: ADME
T1 sequence (P20813 whole entry): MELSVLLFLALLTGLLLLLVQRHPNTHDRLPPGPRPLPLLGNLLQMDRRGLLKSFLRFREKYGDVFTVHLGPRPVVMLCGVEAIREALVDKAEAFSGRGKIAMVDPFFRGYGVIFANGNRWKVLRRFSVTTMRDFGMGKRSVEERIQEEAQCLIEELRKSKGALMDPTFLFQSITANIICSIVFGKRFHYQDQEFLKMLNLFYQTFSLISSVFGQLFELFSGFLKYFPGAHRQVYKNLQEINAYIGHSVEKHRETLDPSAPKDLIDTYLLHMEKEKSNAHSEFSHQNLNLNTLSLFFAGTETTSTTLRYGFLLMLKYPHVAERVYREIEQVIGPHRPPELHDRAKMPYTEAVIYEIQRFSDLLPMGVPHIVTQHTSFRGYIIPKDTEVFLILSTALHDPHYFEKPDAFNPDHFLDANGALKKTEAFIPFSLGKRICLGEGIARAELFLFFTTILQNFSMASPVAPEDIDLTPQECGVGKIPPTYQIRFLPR

[3] = Permeability of compound at 10 uM incubated for 4 hrs by LC-MS/MS based PAMPA method; assay type: ADME; conditions: read-out: permeability
In short: (§2)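 Single run per compound for each of the PAMPA, mouse plasma protein binding and mouse liver microsome clearance assays.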

[4] = molecular target: CREB-binding protein (Homo sapiens, UniProt Q92793); experiment: Binding affinity to recombinant full length CBP (unknown origin) incubated for 30 mins followed by H3(1 to 21) addition and measured after 1 hr by scintillation proximity assay
CREB-binding protein, sequence (Q92793 whole entry): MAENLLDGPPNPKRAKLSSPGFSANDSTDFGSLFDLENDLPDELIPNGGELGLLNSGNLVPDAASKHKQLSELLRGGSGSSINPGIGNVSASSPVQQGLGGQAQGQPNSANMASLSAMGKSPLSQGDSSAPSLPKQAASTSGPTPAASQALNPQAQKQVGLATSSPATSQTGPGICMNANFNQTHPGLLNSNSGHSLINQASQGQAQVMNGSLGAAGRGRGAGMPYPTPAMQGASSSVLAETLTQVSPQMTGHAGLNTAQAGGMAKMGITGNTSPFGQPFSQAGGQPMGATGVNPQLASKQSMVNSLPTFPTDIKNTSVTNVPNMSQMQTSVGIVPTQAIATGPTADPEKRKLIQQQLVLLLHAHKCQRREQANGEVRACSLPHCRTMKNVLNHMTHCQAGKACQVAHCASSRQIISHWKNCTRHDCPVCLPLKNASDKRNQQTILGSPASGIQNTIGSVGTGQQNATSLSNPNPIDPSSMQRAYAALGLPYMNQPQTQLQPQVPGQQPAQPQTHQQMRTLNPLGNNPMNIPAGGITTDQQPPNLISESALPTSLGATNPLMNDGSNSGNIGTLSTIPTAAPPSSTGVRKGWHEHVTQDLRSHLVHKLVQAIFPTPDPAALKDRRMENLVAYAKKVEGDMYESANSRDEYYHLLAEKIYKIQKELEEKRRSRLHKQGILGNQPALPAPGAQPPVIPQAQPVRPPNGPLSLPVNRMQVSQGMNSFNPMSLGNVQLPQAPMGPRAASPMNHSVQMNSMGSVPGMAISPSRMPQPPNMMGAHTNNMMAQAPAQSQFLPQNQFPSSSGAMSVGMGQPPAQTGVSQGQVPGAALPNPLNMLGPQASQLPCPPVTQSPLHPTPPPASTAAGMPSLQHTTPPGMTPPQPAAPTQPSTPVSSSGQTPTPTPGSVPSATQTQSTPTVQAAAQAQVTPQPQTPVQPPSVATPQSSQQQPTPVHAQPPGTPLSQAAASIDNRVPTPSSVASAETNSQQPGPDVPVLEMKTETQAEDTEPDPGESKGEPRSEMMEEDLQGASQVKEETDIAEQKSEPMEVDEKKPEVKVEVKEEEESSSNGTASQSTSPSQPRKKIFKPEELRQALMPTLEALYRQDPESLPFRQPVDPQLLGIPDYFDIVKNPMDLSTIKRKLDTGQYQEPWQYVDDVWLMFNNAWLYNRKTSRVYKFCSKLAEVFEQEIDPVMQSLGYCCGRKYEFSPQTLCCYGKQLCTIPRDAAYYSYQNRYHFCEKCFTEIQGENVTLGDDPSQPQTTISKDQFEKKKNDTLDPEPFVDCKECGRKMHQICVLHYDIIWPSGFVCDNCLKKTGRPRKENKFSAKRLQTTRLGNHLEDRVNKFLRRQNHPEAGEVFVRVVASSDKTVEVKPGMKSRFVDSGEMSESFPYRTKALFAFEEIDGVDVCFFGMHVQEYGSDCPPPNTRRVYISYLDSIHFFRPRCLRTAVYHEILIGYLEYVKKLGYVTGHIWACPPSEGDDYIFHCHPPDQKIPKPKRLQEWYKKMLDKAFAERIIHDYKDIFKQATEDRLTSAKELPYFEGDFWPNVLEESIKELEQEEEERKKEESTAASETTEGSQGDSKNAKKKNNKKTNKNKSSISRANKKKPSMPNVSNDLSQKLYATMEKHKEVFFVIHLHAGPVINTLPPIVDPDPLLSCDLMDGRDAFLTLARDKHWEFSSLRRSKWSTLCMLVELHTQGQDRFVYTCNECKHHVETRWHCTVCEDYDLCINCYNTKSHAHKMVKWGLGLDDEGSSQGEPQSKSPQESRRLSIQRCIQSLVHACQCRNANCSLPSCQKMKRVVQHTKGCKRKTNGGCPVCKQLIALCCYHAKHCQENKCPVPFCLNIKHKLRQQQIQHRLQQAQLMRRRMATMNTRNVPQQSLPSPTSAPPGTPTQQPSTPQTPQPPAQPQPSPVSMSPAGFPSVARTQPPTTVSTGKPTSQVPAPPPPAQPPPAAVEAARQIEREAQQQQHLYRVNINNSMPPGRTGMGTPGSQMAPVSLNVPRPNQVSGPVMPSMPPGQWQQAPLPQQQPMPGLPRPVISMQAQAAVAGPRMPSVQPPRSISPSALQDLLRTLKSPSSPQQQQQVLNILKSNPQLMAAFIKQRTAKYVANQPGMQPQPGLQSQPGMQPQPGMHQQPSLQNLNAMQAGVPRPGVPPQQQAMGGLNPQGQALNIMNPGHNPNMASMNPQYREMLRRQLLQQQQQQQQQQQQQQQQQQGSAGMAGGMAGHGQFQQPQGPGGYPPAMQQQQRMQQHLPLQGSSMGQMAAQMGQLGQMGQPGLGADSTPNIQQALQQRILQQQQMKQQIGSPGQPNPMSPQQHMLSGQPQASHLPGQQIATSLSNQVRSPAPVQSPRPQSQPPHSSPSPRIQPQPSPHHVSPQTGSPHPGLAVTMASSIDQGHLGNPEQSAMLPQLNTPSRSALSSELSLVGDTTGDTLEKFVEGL
In short: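 Biochemical HAT assays run by scintillation proximity; values are the average of two or more runs.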

[5] = AUC/dose in CD-1 mouse at 1 mg/kg, iv or 5 mg/kg, po measured upto 8 hrs by LC-MS/MS analysis; assay type: ADME, organism-based; conditions: in vivo
In short: (§3)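 Mouse PK run as a single-compound experiment, dosed 1 mg/kg IV and 5 mg/kg PO. Clearance, Vss, half-life, F% and AUC/dose were derived from these arms.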

[6] = Clearance in CD-1 mouse at 0.5 mg/kg, iv or […], po measured upto 8 hrs by LC-MS/MS analysis; assay type: ADME, organism-based; conditions: in vivo
[7] = Protein binding in mouse plasma at 5 uM incubated for 6 hrs by LC-MS/MS analysis; assay type: ADME, cell-free; conditions: read-out: PPB (converted); in short: as §2
[8] = Volume of distribution at steady state in CD-1 mouse at 0.5 mg/kg, iv or […], po measured upto 8 hrs by LC-MS/MS analysis; assay type: ADME, organism-based; conditions: in vivo, read-out: Vdss
[9] = molecular target: T2, Cytochrome P450 2C8 (Homo sapiens, UniProt P10632); experiment: Inhibition of CYP2C8 (unknown origin); assay type: ADME
T2 sequence (P10632 whole entry): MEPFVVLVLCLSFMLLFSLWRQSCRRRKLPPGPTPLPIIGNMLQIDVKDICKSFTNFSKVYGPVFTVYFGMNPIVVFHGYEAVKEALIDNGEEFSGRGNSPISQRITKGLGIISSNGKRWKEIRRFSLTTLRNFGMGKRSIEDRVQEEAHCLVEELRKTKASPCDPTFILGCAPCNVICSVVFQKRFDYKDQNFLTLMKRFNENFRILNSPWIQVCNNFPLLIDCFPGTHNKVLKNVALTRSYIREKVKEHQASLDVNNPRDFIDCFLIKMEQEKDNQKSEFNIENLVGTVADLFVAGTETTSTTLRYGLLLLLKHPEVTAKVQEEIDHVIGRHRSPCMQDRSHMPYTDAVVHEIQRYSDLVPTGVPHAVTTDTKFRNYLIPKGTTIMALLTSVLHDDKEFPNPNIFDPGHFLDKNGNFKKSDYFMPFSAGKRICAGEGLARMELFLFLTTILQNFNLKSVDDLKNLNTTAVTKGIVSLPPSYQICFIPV

[10] = test system: JeKo-1; experiment: Antitumor activity in human JeKo1 cells xenografted in […] mouse assessed as reduction in H3K27 acetylation in mouse plasma at 0.5 mg/kg, po administered bid and measured on day 26 by FACS analysis; assay type: functional, organism-based
In short: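 JEKO-1 mantle cell lymphoma xenograft dosed 0.5 mg/kg PO BID. Read-outs were tumour growth inhibition, plasma H3K27Ac and tumour H3K18Ac.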

[11] = Oral bioavailability in CD-1 mouse at 5 mg/kg measured upto 8 hrs by LC-MS/MS analysis; assay type: ADME, organism-based; conditions: in vivo; in short: as §3
[12] = molecular target: Cytochrome P450 2D6 (Homo sapiens, UniProt P10635); experiment: Inhibition of CYP2D6 (unknown origin); assay type: ADME
Cytochrome P450 2D6, sequence (P10635 whole entry): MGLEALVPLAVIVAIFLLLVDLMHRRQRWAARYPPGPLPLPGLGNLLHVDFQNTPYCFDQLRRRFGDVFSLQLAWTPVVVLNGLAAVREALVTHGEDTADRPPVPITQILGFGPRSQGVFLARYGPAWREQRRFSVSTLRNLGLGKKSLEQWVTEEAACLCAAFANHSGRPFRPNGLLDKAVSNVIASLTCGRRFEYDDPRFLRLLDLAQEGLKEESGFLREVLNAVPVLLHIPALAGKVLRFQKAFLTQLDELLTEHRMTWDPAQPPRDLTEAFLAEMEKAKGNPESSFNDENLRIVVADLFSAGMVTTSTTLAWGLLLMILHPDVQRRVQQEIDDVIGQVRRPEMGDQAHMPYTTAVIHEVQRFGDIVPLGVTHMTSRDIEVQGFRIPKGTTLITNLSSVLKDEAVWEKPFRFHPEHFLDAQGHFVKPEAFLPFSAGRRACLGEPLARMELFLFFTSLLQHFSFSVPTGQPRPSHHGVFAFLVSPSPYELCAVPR

[13] = Half life in Sprague-Dawley rat at 1 mg/kg, iv or 5 mg/kg, po measured upto 8 hrs by LC-MS/MS analysis; assay type: ADME, organism-based; conditions: in vivo; in short: as §1
[14] = Metabolic stability in mouse liver microsomes assessed as intrinsic clearance at 1 uM measured upto 30 mins by LC-MS/MS analysis; assay type: ADME, Microsome; conditions: read-out: CLH; in short: as §2
[15] = molecular target: Histone acetyltransferase KAT7 (Homo sapiens) (UniProt O95251); experiment: Inhibition of MYST2 (unknown origin)
Histone acetyltransferase KAT7 (Homo sapiens), sequence (O95251 whole entry): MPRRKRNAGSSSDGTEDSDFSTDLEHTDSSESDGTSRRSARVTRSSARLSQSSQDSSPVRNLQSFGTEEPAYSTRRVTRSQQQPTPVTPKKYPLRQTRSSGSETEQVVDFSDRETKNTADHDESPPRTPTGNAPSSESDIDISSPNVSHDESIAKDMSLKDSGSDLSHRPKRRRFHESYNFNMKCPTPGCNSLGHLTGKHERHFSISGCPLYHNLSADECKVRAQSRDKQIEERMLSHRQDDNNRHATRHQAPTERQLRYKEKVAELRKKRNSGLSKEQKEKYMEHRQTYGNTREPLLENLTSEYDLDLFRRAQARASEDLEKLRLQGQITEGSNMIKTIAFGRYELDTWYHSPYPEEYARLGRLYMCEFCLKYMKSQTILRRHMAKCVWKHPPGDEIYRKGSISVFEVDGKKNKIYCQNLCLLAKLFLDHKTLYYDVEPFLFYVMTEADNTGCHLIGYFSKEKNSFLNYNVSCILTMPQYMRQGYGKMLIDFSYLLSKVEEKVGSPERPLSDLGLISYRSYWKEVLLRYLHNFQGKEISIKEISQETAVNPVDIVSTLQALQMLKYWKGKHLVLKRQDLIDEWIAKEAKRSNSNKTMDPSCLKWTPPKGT

Vd [1]: 1.8 L/kg
IC50 [2]: 8.2 µM
Papp at 4 h, 10 µM [3]: 1.19 ×10⁻⁶ cm/s
IC50 [4]: 0.0029 µM
AUC/dose [5]: 211 ng·h/mL
clearance [6]: 31.3 mL/min/kg
fraction unbound at 6 h, 5 µM [7]: 0.009
Vd [8]: 0.99 L/kg
IC50 [9]: 1.9 µM
bioavailability [11]: 79%
IC50 [12]: 34 µM
half-life [13]: 1.2 h
CLint scaled at 1 µM [14]: 178 mL/min/kg
inhibition [15]: inactive
SMILES: C[C@H](CN[C@@H](C(=O)Nc1ccc(-c2cnn(C)c2)cn1)c1ccccc1)c1ccc(C#N)cc1
Activity [10]: Active
